ChEMBL document CHEMBL3621164, “Discovery of Triazole CYP11B2 Inhibitors with in Vivo Activity in Rhesus Monkeys” (ACS Med Chem Lett, 2015)
pIC50: −log10 of the molar value.

What was measured:
Plasma [1] = assay: Plasma protein binding in rhesus monkey; assay type: ADME, cell-free, Macaca mulatta
Plasma [2] = assay: Free plasma concentration in rhesus monkey at 0.1 mg/kg, iv measured 90 mins post dose by LC/MS method; assay type: ADME, organism-based, Macaca mulatta; details: in vivo, 1.5 h
Outline: (§1)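 Anesthetized rhesus monkeys dosed i.v.; plasma drug concentration measured 90 min postdose. Free (unbound) concentration calculated from total plasma level using the free fraction determined in rhesus plasma.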

Aromatase = target: T1, Aromatase (Homo sapiens, UniProt P11511); assay: Inhibition of human CYP19
T1 sequence (P11511 whole entry): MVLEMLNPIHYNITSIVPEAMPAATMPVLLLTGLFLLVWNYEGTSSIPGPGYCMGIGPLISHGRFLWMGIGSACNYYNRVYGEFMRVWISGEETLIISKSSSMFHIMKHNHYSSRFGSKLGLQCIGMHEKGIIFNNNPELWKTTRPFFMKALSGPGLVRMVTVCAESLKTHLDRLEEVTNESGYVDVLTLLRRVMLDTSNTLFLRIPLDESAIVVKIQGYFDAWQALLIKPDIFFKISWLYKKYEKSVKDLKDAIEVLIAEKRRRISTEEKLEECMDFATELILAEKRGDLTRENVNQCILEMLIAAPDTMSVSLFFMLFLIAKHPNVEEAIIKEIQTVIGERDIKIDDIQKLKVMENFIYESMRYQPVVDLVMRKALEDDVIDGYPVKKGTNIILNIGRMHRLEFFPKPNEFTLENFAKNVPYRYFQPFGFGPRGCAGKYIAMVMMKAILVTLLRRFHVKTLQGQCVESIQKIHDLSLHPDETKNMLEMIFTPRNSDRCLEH

[3] = Oral bioavailability in Sprague-Dawley rat at 2 mg/kg administered through gavage; assay type: ADME, organism-based; details: in vivo
[4] = target: T2, Cytochrome P450 11B2, mitochondrial (Rattus norvegicus, UniProt P30099); assay: Inhibition of rat CYP11B2 expressed in V79 cells assessed as aldosterone level after 3 hrs by HTRF assay in presence of 500 nM 11-deoxycorticosterone; assay type: cell-based; details: v79, 3 h
T2 sequence (P30099 whole entry): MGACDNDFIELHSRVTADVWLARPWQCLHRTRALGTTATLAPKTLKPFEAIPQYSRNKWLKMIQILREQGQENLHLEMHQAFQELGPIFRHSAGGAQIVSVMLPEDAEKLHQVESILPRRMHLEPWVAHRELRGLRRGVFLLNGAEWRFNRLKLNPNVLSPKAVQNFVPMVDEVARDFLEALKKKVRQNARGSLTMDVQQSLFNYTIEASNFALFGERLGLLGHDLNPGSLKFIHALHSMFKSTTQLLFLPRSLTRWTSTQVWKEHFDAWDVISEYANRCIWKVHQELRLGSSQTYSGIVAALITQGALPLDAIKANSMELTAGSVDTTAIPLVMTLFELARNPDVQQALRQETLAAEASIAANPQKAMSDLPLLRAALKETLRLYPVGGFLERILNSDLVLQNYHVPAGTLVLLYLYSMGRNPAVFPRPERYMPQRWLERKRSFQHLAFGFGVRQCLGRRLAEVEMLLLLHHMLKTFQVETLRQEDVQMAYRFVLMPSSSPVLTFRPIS

[5] = Plasma clearance in Sprague-Dawley rat at 2 mg/kg, po administered through gavage by LC/MS/MS method; assay type: ADME, organism-based
Plasma [6] = assay: Free plasma concentration in rhesus monkey at 1 mg/kg, iv measured 90 mins post dose by LC/MS method; assay type: ADME, organism-based, Macaca mulatta; details: in vivo, 1.5 h; outline: as §1
[7] = Oral bioavailability in rhesus monkey at 2 mg/kg administered through gavage; assay type: ADME, organism-based, Macaca mulatta; details: in vivo
[8] = Inhibition of rhesus monkey CYP11B1; parameters: species or system Macaca mulatta
Rhesus monkey [9] = assay: Decrease in aldosterone level in rhesus monkey plasma at 1 mg/kg, iv by LC/MS method; assay type: functional; details: Macaca mulatta
Outline: (§2)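 Plasma aldosterone and 11-deoxycortisol quantified by LC–MS at time points up to 180 min postdose; AUCs over that period calculated and compared with baseline.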

Plasma [10] = assay: Fraction unbound in iv dosed rhesus monkey plasma measured 90 mins post dose by LC/MS method; assay type: ADME, organism-based, Macaca mulatta; details: in vivo, 1.5 h
Rhesus monkey [11] = assay: Decrease in aldosterone level in iv dosed rhesus monkey plasma by LC/MS method; assay type: functional, organism-based; details: Macaca mulatta; outline: as §2
[12] = target: T3, Cytochrome P450 11B2, mitochondrial (Homo sapiens, UniProt P19099); assay: Inhibition of human CYP11B2 expressed in V79 cells assessed as aldosterone level after 3 hrs by HTRF assay in presence of 125 nM 11-deoxycorticosterone; assay type: cell-based
T3 sequence (P19099 whole entry): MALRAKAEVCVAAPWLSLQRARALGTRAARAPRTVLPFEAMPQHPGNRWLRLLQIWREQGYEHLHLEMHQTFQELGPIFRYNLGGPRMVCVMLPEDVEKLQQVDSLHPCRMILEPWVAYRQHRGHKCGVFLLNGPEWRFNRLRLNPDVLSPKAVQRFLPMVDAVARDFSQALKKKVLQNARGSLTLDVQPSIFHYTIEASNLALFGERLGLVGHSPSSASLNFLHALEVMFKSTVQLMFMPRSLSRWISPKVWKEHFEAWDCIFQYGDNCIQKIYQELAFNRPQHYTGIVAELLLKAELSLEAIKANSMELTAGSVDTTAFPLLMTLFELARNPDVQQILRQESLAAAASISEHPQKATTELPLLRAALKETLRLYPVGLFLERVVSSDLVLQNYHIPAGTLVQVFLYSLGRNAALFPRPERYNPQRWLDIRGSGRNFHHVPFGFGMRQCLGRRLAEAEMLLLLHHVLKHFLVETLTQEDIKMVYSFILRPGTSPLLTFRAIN

Cytochrome P450 3A4 = Cytochrome P450 3A4 (Homo sapiens, UniProt P08684); assay: Inhibition of human CYP3A4; assay type: ADME
Rattus norvegicus = assay: Dose normalized AUC in Sprague-Dawley rat at 2 mg/kg, po administered through gavage; assay type: ADME, organism-based; details: in vivo
[13] = Plasma clearance in rhesus monkey at 2 mg/kg administered through gavage by LC-MS/MS method; assay type: ADME, organism-based, Macaca mulatta; details: po
[14] = Lipophilicity, log D of the compound by HPLC; assay type: physicochemical
Outline: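 Lipophilicity determined experimentally by HPLC.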

[15] = Half life in Sprague-Dawley rat at 2 mg/kg, po administered through gavage by LC/MS/MS method; assay type: ADME, organism-based; details: in vivo
Rhesus monkey [16] = assay: Decrease in aldosterone level in rhesus monkey plasma at 0.1 mg/kg, iv by LC/MS method; assay type: functional; details: Macaca mulatta; outline: as §2
[17] = Intrinsic clearance in rhesus monkey liver microsomes by LC/MS method; assay type: ADME, Macaca mulatta

Chain of Cytochrome P450 3A4 (P08684 whole entry): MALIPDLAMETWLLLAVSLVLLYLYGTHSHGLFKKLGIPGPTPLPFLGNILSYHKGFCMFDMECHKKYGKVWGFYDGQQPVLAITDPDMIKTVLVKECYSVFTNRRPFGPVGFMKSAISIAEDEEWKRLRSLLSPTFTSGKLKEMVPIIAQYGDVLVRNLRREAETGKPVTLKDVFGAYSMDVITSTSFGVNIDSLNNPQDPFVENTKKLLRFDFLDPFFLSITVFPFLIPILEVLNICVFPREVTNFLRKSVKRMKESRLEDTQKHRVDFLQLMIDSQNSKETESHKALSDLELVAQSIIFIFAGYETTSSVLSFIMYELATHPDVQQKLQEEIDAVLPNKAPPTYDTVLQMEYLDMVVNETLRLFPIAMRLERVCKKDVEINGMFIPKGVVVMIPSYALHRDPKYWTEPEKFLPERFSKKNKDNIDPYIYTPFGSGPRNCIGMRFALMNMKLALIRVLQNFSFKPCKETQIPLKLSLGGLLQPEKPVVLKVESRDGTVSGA

In the case of `Cc1nnc2n1-c1ccc(-c3cncc([C@](C)(O)C(F)(F)F)c3)cc1CC2`, the PPB (Plasma [1]) was 31%, the “Cp(f)” value (Plasma [2]) was 19 nM and the pIC50 (Aromatase) was less than 4.52. For the same molecule, the bioavailability [3] was 87%, the “inhibition (INH)” value [4] was “Active” and the CL/F [5] was 21 mL/min/kg. The “Cp(f)” value (Plasma [6]) was 279 nM, the bioavailability [7] was 100% and the pIC50 [8] was 5.46. For the same molecule, the inhibition in vivo at 1 mg/kg (Rhesus monkey [9]) was 98%, the Fu (Plasma [10]) was 31% and the inhibition (Rhesus monkey [11]) was “Dose-dependent effect”. The pIC50 [12] was 7.19, the pIC50 (Cytochrome P450 3A4) was less than 4.30 and the AUC/dose (Rattus norvegicus) was 1.88 µM·kg·h/mg. It also gave a CL/F [13] of 3 mL/min/kg, a logD [14] of 1.2 and a half-life [15] of 1.2 h. The inhibition in vivo at 0.1 mg/kg (Rhesus monkey [16]) was 48% and the CLint scaled [17] was less than 20 mL/min/kg.
